Consider 5 compounds from ChEMBL document CHEMBL1130129, “Immunologically specific activation of a cephalosporin derivative of mitomycin C by monoclonal antibody beta-lactamase conjugates” (J Med Chem, 1997).

Experiment [1] is described as follows: Ratio of kinetic constants for hydrolysis by beta-lactamase from Enterobacter cloacae P99 (kcat/Km). Set-up: unit not given here. An outline of the steps: (§1)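 Purified E. cloacae β-lactamase (0.1 µg/mL) added to prodrug in PBS pH 7.2 containing 12.5 µg/mL bovine serum albumin, 23 °C; β-lactam hydrolysis followed by loss of absorbance at 260 nm. Initial velocities taken from linear portions of absorbance-time plots and used to derive kinetic constants.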

Experiment [2] addresses Beta-lactamase (Enterobacter cloacae) (UniProt P05364). Nature of the experiment: Determination of kinetic constant (Kcat) for hydrolysis by beta-lactamase from Enterobacter cloacae P99. An outline of the steps: as §1

Sequence of Beta-lactamase (Enterobacter cloacae) (P05364 21-381 limits assumed): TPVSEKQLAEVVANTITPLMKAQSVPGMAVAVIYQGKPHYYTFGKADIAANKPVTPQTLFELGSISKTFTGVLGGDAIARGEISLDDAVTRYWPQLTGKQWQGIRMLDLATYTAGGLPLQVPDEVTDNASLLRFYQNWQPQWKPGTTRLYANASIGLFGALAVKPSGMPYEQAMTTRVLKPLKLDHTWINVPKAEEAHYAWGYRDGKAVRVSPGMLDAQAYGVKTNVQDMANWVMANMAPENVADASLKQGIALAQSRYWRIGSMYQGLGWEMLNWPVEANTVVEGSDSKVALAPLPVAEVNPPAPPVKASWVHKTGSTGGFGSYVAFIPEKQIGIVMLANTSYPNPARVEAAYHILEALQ

Regarding `O=C(Cc1ccccc1)N[C@@H]1C(=O)N2C(C(=O)O)=C(COC(=O)Nc3ccc(N(CCCl)CCCl)cc3)CS[C@H]12`, the Ratio in experiment [1] was found to be 17. The k cat in experiment [2] was determined as 119 s⁻¹.
Take `COc1cccc2c1C(=O)c1c(O)c3c(c(O)c1C2=O)C[C@@](O)(C(=O)CO)C[C@@H]3OC1CC(NC(=O)OCC2=C(C(=O)O)N3C(=O)[C@@H](NC(=O)CCCC(=O)O)[C@H]3SC2)C(O)C(C)O1` (some centres undefined): the Ratio in experiment [1] is 2.5.
Turning to `CO[C@@]12[C@H](COC(N)=O)C3=C(C(=O)C(C)=C(NCC4=C(C(=O)O)N5C(=O)[C@@H](NC(=O)Cc6ccccc6)[C@H]5SC4)C3=O)N1C[C@@H]1N[C@@H]12`, in experiment [1], the Ratio amounted to 9.7. The k cat in experiment [2] amounted to 476 s⁻¹.
Turning to `O=C(O)CCCC(=O)N[C@@H]1C(=O)N2C(C(=O)O)=C(COC(=O)Nc3ccc(N(CCCl)CCCl)cc3)CS[C@H]12`, the Ratio in experiment [1] worked out at 7.8. In experiment [2], this compound registered a k cat of 337 s⁻¹.
The matching figures for `CO[C@@]12[C@H](COC(N)=O)C3=C(C(=O)C(C)=C(NCC4=C(C(=O)O)N5C(=O)[C@@H](NC(=O)CCCC(=O)O)[C@H]5SC4)C3=O)N1C[C@@H]1N[C@@H]12`: 2.1 and 248 s⁻¹.
